Series [1] is described as follows: Tmax in Sprague-Dawley rat at 10 mg/kg, po measured after 5 to 720 mins by LC-tandem mass spectrometry analysis. The class given is ADME, organism-based. The settings on record: in vivo. In outline: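 Male Sprague–Dawley rats (190-210 g), fasted 12 h, given 1 mg/kg i.v. or 10 mg/kg p.o. in DMSO/5% glucose water (1:9). Blood sampled at 2–720 min (i.v.) or 5–720 min (p.o.). Plasma proteins precipitated with methanol using caffeine internal standard, then LC-MS/MS. Noncompartmental analysis; F = AUC0-∞ ratio corrected for dose; triplicate ±SD.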

Series [2] is described as follows: Drug level in plasma of nude mouse xenograted with human GIST5R cells at 100 mg/kg, po administered as single dose and measured at 30 mins. The class given is ADME, organism-based. The following applies: in vivo, 0.5 h. In short, it runs like this: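 GIST-5R xenograft nu/nu mice given a single 100 mg/kg oral dose; plasma drug concentration followed over a time course alongside tumor p-c-KIT, p-ERK and p-AKT.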

For series [3], the system named is Mast/stem cell growth factor receptor Kit (Homo sapiens), P10721 [UNDEFINED MUTATION]. Briefly: Inhibition of c-KIT 560 to 578 deletion mutant in human GISTT1 cells assessed as reduction in c-KIT autophosphorylation at Y719 residue at 0.1 uM to 3 uM after 1 hr by Western blot analysis. The class given is cell-based. In short, it runs like this:
(§1)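 Serial compound dilutions applied for 1 h to GIST-T1, GIST-T1-T670I (CRISPR/Cas9 T670I knock-in, clone confirmed by Sanger sequencing) or GIST-5R cells in DMEM with 10% FBS. Cells then lysed and phospho-proteins detected by standard Western blotting.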
For orientation: In western blotting, separated proteins are transferred to a membrane and probed.

Series [4] shares this test system. Briefly: Inhibition of c-KIT 560 to 578 deletion/T670I double mutant in human GISTT1 cells assessed as reduction in S6 phosphorylation at S235/S236 residue at 0.1 uM to 3 uM after 1 hr by Western blot analysis. The class given is cell-based. In short, it runs like this:
as §1

For series [5], the system named is Mus musculus. Kind of series: Inhibition of ERK phosphorylation at T202/Y204 residue in tumor of human GIST5R cells xenografted in nude mouse at 100 mg/kg, po administered as single dose and measured after 2 hrs. The class given is functional, organism-based. In outline:
(§2)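 Female nu/nu mice bearing subcutaneous GIST-5R tumors (cells in Matrigel, right flank) given one oral dose of 100 mg/kg in 0.5% methylcellulose/0.4% Tween80. Tumors collected over a 2 h time course. p-c-KIT, p-ERK and p-AKT measured alongside plasma drug levels.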
(In general: Xenograft models place foreign cells or tissue in a host animal.)

For series [6], the target named is Platelet-derived growth factor receptor alpha (Homo sapiens, UniProt P16234). Kind of series: Binding affinity to wild-type human partial length PDGFRA (V575 to D1002 residues) expressed in mammalian expression system assessed as enzyme remaining activity at 1 uM by Kinomescan assay relative to control.
Series [7] is described as follows: AUC (0 to infinity) in Sprague-Dawley rat at 1 mg/kg, iv measured after 2 to 720 mins by LC-tandem mass spectrometry analysis. The class given is ADME, organism-based. Set-up: dose 1 mg/kg, route intravenous, time infinity. The settings on record: in vivo. In outline: (§3)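 Male Sprague-Dawley rats (190-210 g), fasted 12 h, randomized into two groups: 1 mg/kg i.v. or 10 mg/kg p.o., both formulated in 10% DMSO/90% of 5% glucose water. Blood sampled at 2-720 min (i.v.) or 5-720 min (p.o.). Plasma protein-precipitated with methanol, caffeine internal standard, LC-MS/MS. Noncompartmental analysis; triplicate, ±SD.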

Series [8] concerns Mast/stem cell growth factor receptor Kit (Homo sapiens), P10721 [V559D]. Briefly: Binding affinity to human partial length c-KIT V559D mutant (Y545 to D952 residues) expressed in bacterial expression system assessed as enzyme remaining activity at 1 uM by Kinomescan method relative to control. In short, it runs like this: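 KINOMEscan binding profile (DiscoverX) run at 1 μM against a panel of 468 kinases and mutants. Read-out is percent of control (%Ctrl) remaining bound.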

Series [9] deals with GISTT1. Briefly: Induction of cell cycle arrest in human GISTT1 cells harboring 560 to 578 deletion/T670I double mutant after 24 hrs. The class given is functional, cell-based.
Series [10] is described as follows: AUC (0 to t) in mouse at 1 mg/kg, iv measured after 2 to 720 mins by LC-tandem mass spectrometry analysis. The following applies: in vivo. The class given is ADME, organism-based. In outline:
(§4)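 Mice dosed 1 mg/kg i.v. or 10 mg/kg p.o.; plasma drug levels by LC-MS/MS, parameters by noncompartmental analysis; values not from triplicate testing.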

Series [11] deals with Mast/stem cell growth factor receptor Kit (Homo sapiens), P10721 [UNDEFINED MUTATION]. Briefly: Inhibition of c-KIT 560 to 578 deletion mutant in human GISTT1 cells assessed as reduction in AKT phosphorylation at S473 residue at 0.1 uM to 3 uM after 1 hr by Western blot analysis. The class given is cell-based. In outline:
as §1

The test system of series [12] is Mus musculus. Kind of series: Inhibition of ERK phosphorylation at T202/Y204 residue in tumor of human GIST5R cells xenografted in nude mouse at 100 mg/kg, po administered as single dose and measured at 2 hrs. The class given is functional, organism-based. In short, it runs like this:
as §2

For series [13], the system named is Mus musculus. Briefly: Inhibition of c-KIT phosphorylation at Y823 residue in tumor of human GIST5R cells xenografted in nude mouse at 100 mg/kg, po administered as single dose and measured at 2 hrs. The class given is functional, organism-based. In outline:
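Female nu/nu mice bearing subcutaneous GIST-5R xenografts (cells in Matrigel, right flank) given one oral gavage dose of 100 mg/kg in HKI suspension (0.5% methocellulose/0.4% Tween80 in ddH2O). Tumors collected over a 2 h time course; p-c-KIT, p-ERK and p-AKT assessed by Western blot; plasma drug levels monitored in parallel.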

Series [14] can be described thus: AUC (0 to infinity) in Sprague-Dawley rat at 10 mg/kg, po measured after 5 to 720 mins by LC-tandem mass spectrometry analysis. The class given is ADME, organism-based. Further details: dose 10 mg/kg, route oral, time infinity. The settings on record: in vivo. In short, it runs like this: as §3
The nature of series [15]: Apparent clearance in mouse at 10 mg/kg, po measured after 5 to 720 mins by LC-tandem mass spectrometry analysis. The settings on record: in vivo, read-out: CL(app) (converted). The class given is ADME, organism-based. In short, it runs like this: as §4
The species entered for series [16] is Homo sapiens. Briefly: Induction of apoptosis in human GIST5R cells harboring c-KIT 560 to 578 deletion/T670I double mutant assessed as increase in cleaved PARP level after 24 hrs by Western blot analysis. The class given is functional, cell-based. In short, it runs like this:
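GIST cells grown in DMEM with 10% FBS, treated 24 h with serially diluted compound; apoptosis read by Western blot for PARP, with GAPDH as loading control.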

Series [17] concerns GISTT1. Kind of series: Induction of cell cycle arrest in human GISTT1 cells harboring c-KIT 560 to 578 deletion mutant after 24 hrs. The class given is functional, cell-based.
Series [18] in a line: Cmax in mouse at 1 mg/kg, iv measured after 2 to 720 mins by LC-tandem mass spectrometry analysis. Further details: dose 1 mg/kg, route intravenous. The class given is ADME, organism-based. The settings on record: in vivo. In short, it runs like this: as §4
For series [19], the system named is GISTT1. Kind of series: Induction of apoptosis in human GISTT1 cells harboring c-KIT 560 to 578 deletion mutant assessed as increase in cleaved caspase level after 24 hrs by Western blot analysis. The class given is functional, cell-based.

The source made the active and inactive calls. The rule behind the calls is not given here.

Chain of Mast/stem cell growth factor receptor Kit (Homo sapiens), P10721 [UNDEFINED MUTATION] (P10721 whole entry, looked up, stated change not applied): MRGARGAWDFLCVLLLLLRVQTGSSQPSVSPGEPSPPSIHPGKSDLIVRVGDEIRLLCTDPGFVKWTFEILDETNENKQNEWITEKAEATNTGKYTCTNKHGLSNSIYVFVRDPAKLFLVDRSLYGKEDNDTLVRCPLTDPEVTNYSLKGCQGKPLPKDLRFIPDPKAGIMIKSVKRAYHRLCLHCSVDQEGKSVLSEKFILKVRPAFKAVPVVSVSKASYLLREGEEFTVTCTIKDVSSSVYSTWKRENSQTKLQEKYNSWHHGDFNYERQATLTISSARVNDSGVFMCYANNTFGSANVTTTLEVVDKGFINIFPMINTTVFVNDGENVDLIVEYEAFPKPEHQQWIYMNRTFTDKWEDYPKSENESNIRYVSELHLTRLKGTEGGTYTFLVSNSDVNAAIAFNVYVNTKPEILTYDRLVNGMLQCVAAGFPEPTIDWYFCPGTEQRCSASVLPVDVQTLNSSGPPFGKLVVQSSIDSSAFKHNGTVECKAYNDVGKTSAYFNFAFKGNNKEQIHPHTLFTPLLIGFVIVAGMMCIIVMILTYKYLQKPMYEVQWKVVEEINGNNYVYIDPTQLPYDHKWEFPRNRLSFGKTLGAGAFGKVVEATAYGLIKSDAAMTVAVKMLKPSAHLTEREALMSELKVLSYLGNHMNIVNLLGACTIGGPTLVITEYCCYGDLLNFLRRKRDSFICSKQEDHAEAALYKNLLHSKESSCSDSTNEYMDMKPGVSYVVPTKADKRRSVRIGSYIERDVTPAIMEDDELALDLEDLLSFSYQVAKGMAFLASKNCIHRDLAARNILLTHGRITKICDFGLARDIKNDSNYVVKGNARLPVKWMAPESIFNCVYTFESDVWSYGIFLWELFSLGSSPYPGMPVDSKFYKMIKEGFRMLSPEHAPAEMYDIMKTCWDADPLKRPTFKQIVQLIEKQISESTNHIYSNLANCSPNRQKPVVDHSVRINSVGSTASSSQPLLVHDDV
Chain of Mast/stem cell growth factor receptor Kit (Homo sapiens), P10721 [V559D] (P10721 whole entry V559D, the tested form may be a part): as the sequence (P10721 whole entry, looked up, stated change not applied) above, with V559D counted along it
Chain of Platelet-derived growth factor receptor alpha (P16234 whole entry, the tested form may be a part): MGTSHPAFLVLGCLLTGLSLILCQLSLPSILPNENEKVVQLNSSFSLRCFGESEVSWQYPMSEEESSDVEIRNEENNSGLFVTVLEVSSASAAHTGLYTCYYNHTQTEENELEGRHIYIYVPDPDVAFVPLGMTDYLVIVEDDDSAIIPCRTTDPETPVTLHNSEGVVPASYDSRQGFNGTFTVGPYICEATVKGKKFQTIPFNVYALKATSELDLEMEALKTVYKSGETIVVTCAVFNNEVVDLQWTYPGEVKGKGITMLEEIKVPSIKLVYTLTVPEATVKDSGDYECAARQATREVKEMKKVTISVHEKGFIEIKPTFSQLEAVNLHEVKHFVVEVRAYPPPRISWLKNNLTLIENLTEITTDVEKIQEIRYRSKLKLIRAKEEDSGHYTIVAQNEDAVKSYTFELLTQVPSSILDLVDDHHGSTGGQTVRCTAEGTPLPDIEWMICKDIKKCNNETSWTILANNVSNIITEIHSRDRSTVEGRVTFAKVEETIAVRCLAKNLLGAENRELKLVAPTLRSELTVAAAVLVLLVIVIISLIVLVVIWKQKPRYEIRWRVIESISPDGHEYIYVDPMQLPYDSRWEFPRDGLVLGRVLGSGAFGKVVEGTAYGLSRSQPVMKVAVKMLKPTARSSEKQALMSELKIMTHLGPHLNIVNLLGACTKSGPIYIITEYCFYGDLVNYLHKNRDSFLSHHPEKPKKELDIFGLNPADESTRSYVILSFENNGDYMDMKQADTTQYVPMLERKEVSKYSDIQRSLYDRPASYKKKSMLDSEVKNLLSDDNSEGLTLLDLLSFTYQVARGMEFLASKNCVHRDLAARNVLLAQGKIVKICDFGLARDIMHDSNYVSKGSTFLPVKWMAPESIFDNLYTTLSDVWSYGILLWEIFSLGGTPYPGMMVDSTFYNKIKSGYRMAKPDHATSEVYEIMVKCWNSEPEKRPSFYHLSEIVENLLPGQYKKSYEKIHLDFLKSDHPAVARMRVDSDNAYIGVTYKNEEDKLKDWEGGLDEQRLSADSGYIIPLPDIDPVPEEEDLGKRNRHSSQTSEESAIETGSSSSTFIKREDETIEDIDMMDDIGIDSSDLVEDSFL

With `O=C(CC(=O)Nc1ccc2c(/C=C/c3ccccn3)n[nH]c2c1)Nc1cccc(F)c1`, the Tmax in series [1] is 1.7 h. Moreover, the Drug uptake result in [2] is recorded as “Active”. Further, the inhibition entry in series [3], in series [4], in series [11], in series [12] and in series [13] was “Active” throughout. For the same compound, the inhibition entry in series [5] is “inactive”. Besides, the Activity is 3.4% in [6]; less than 1% in series [8]; “Dose-dependent effect” in series [9]; “Dose-dependent effect” in [16]; “Dose-dependent effect” in [17]; “Dose-dependent effect” in series [19]. Besides, the AUC(0-inf) in [7] came to 307 ng·h/mL; in series [14] it was 809 ng·h/mL. The AUC(0-t) in series [10] was determined as 898 ng·h/mL. In [15], the CL/F was 113 mL/min/kg. For the same compound, the highest level in series [18] (Cmax) was 3020 ng/mL.

The Tmax is the time at which the peak concentration occurs. In general, AUC(0-inf) refers to the area under the concentration-time curve extrapolated to infinity. One may read the AUC(0-t) as the area under the concentration-time curve up to a stated or last time point. A higher AUC(0-t) goes with more exposure. As usually defined, the Cmax is the maximum level reached in the sampled fluid or tissue.

For the origin of these results see ChEMBL document CHEMBL4304743, “Discovery of ( E)- N1-(3-Fluorophenyl)- N3-(3-(2-(pyridin-2-yl)vinyl)-1 H-indazol-6-yl)malonamide (CHMFL-KIT-033) as a Novel c-KIT T670I Mutant Selective Kinase Inhibitor for Gastrointestinal Stromal Tumors (GISTs)” (J Med Chem, 2019).
